An excerpt weighted towards active compounds, which were near 1.6% of everything screened.
NR2E3 ag-1: agonists of human NR2E3 nuclear receptor | CHO-S Gal4-NCOR/VP16-NR2E3 two-hybrid, luciferase | inhibition of corepressor binding, % at 3.98 µM | Q9Y5X4 | 360,000 compounds, 0.35% hits;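 active = inhibition above the mean of all tested compounds plus 3 SD, cut at about 70% in these data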;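 also: 0% = DMSO with NR2E3 transfected cells and 100% = cells lacking NR2E3 construct; higher means lower luciferase signal from less NR2E3 corepressor binding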
Rev-erbA mod: modulators of human Rev-erb alpha DNA binding | P20393 | Rev-erbα–FITC-DNA binding, fluorescence polarization, 90 min | activity, % at 10 µM | 370,000 compounds, 0.79% hits | AID 1259318;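 active = activity above about 14%, limit read from the data; passing the limit was not always enough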;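 also: 0% = DMSO wells with 35 nM protein and 100% = DMSO wells with 750 nM protein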
Target sequence (P20393 whole entry, looked up): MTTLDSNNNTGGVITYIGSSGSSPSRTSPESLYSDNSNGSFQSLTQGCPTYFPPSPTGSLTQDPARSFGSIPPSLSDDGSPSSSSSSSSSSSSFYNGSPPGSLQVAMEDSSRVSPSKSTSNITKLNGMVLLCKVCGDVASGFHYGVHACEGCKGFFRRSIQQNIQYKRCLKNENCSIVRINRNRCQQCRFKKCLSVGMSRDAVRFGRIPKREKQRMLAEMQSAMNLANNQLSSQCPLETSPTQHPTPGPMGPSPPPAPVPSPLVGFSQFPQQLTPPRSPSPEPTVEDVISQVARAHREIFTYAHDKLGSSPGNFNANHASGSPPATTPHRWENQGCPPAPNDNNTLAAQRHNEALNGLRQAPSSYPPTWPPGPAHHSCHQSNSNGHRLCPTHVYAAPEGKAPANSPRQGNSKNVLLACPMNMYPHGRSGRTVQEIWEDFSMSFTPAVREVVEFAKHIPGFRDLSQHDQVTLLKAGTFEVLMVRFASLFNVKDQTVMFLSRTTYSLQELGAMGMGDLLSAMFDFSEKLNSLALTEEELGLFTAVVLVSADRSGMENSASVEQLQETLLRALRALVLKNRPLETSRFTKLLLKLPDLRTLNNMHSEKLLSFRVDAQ
VLA-4 inh: inhibition in a human VLA-4 binding assay | 330,000 compounds, 0.2% hits | AID 2557 | inhibition, % (about 7 µM as worked out from the volumes in the protocol) | P13612 | VLA-4 expressing cells, ligand binding flow cytometry; in the data active = inhibition above about 50%
NR2E3 ag-2: agonists of human nuclear receptor NR2E3. Q9Y5X4. GST-NR2E3/biotin-RetCOR TR-FRET, 1536-well. inhibition of corepressor binding, % at 4.78 µM. 320,000 compounds, 0.12% hits. AID 2300;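 active = percent inhibition above the cutoff of mean plus 3 SD of all tested compounds, set per screening campaign, cut at about 20% in these data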;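 also: 0% = DMSO wells and 100% = biotin wells as full block of FRET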
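system = GST-tagged NR2E3 plus biotinylated RetCOR corepressor | input = 1.35 nM GST-NR2E3 | also added = 7 nM biotin-RetCOR | schedule = 5 h incubation at 4 °C | measured by = TR-FRET with europium anti-GST and streptavidin-D2, 340 nm excitation | read-out = percent loss of FRET ratio relative to control wells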
PG9 binder: binds the HIV-1 gp120 antibody PG9. inhibition, % at 6.7 µM. 360,000 compounds, 0.43% hits. TR-FRET gp120-PG9 antibody binding; in the data active = inhibition above about 8.5%
PG9 binder conf: confirmation of small molecules binding HIV-1 gp120 antibody PG9. shares compounds with PG9 binder. AID 651571. 1,500 compounds, 90% hits. TR-FRET PG9 antibody binding, biochemical. inhibition, % at 6.7 µM; in the data active = inhibition above about 9%
PGV04 counter: PGV04 control antibody binding, counter-screen; shares compounds with PG9 binder; TR-FRET PGV04 antibody-gp120 binding, biochemical; inhibition, % at 6.7 µM; 1,500 compounds, 95% hits; AID 651604; in the data active = inhibition above about 9.5%
PG9 bind DR: PG9 antibody binding, dose response | 95 tested, under 10 active | IC50, µM | TR-FRET PG9 antibody-gp120 binding inhibition | shares compounds with PG9 binder; in the data active = IC50 below about 10 µM
PGV04 DR counter: binds control antibody PGV04 in PG9 counter-screen | 95 compounds, 20% hits | shares compounds with PG9 binder | TR-FRET binding to control antibody PGV04 | IC50, µM | AID 651937
PG126 binding DR: binds control antibody PG126 in PG9 counter-screen | shares compounds with PG9 binder | TR-FRET binding to antibody PG126, counterscreen | IC50, µM | 95 compounds, 20% hits | AID 651939
An asterisk follows results filed as active; i = inactive; · = no result shown. Rule as the data show it, unless noted: active = IC50 below about 9 µM; inactive = the rest.

SMILES	NR2E3 ag-1	Rev-erbA mod	VLA-4 inh	NR2E3 ag-2	PG9 binder	PG9 binder conf	PGV04 counter	others
O=S(=O)(c1cccc2nsnc12)N1CCOCC1	-13	1	16	-2	1	·	·
CC(C)c1cc(C(=O)N(C2CCCCC2)C2CCCCC2)no1	·	-4	·	·	·	·	·
CCOC(=O)c1ccc(Nc2ncnc3ccc(C)cc23)cc1	-31	7	-3	4	8.9*	14*	22*
CCNC(=O)OCC(CC)NC(=O)OCC(C)C (stereo not drawn)	-3	6	14	1	1	·	·
COC(=O)C1CN(Cc2ccc(C)cc2)CCS(=O)(=O)N1Cc1cn(Cc2ccc(OC)cc2)nn1 (stereo not drawn)	·	-4	·	·	·	·	·
c1ccc(Cn2c(SC3CCCCC3)nnc2-c2cccnc2)cc1	·	-5	·	·	·	·	·
Cc1cc(C)c2nc(-c3ccccn3)cc(C(=O)NCCc3ccc(S(N)(=O)=O)cc3)c2c1	-13	8	-10	-6	30*	23*	40*
Cc1cc(=O)oc2cc(NC(=O)C3COc4ccccc4O3)ccc12 (stereo not drawn)	-36	11	-5	8	16*	39*	33*	PG9 bind DR=>67;PGV04 DR counter=i;PG126 binding DR=i
Cc1ccccc1NC(=O)C1CCN(c2cc(-c3ccccc3)nc3ncnn23)CC1	2	7	1	-1	8.8*	17*	27*
COc1cc(NC(=O)c2cc3ccccc3o2)c(OC)cc1Cl	-28	16	12	0	20*	18*	34*
CCOC(=O)N1CCN(C(=O)C[C@H]2C[C@@]3(C(=O)OC)C(=C[C@H](C(C)C)O[C@@H]3C3CC3)N(CCc3ccc(OC)c(OC)c3)C2=O)CC1	·	-3	·	·	·	·	·
CC[n+]1c(/C=C/c2ccc(N(C)C)cc2)ccc2ccccc21	21	-8	i	-25	-50	·	·
COc1cccc(C2C(C(=O)c3cc4ccccc4o3)=C(O)C(=O)N2CCN(C)C)c1OC (stereo not drawn)	6	-5	3	18	30*	33*	54*
O=C(CCCCCn1c(=S)[nH]c2cc3c(cc2c1=O)OCO3)NCCc1ccccc1	-3	18	10	14	20*	17*	24*
CCCC[n+]1ccn(-c2nc3ccccc3nc2[N-]S(=O)(=O)c2ccc(Cl)cc2)c1	5	20	5	1	17*	28*	34*
C=CCn1c(O)c(N=NC(=S)Nc2ccc(OC)cc2)c2ccccc21	38	-1	-7	3	-4	·	·
N#Cc1c(SC(C(=O)O)c2ccccc2)nc2c(c1-c1cccs1)CCCC2 (stereo not drawn)	-25	-8	11	16	20*	32*	44*
CCCC1=Nc2cc(C(=O)NCCCN3CCOCC3)ccc2Sc2ccccc21	-13	4	2	1	12*	11*	15*
CC1CC(C)CN(CCCNC(=O)c2ccc3nc(N4CCOCC4)sc3c2)C1 (stereo not drawn)	2	1	5	5	-1	·	·
Cc1c(NC(=O)c2ccc(Cl)s2)c(=O)n(-c2ccccc2)n1C	-15	-2	8	-1	0	·	·
CSc1ncccc1C(=O)OCC(=O)c1ccc(C)s1	-27	17	6	·	16*	16*	38*
S=c1nc[nH]c2c1[nH]c1ccccc12	-51	-1	14	4	79*	48*	29*	PG9 bind DR=i;PGV04 DR counter=i;PG126 binding DR=i
COc1ccc(-c2nc(C#N)c(N3CCC(C(N)=O)CC3)o2)cc1	4	0	6	4	-3	·	·
COc1ccccc1-c1nc(SCC(=O)NCc2ccco2)c2c(=O)n(C)c(=O)n(C)c2n1	-15	2	-11	4	28*	26*	30*
